# An excerpt weighted towards active compounds, which were near 2.1% of everything screened.
# NOD2 RIPK2 PPI: NOD2-RIPK2 binding disruptors in cells, primary screen, fluorescence, CHO cells, BLA complementation | CCF4 ratio | Receptor-interacting serine/threonine-protein kinase 2 (Homo sapiens), O43353 | AID 624267, 2012 | inhibition, % at 4.98 µM | hit rate 0.38% among 360,000; in the data active means inhibition above about 21%;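 further: 0% = vehicle only and 100% = reference blocker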
# beta cell repl: inducers of MIN6 beta-cell proliferation, primary screen, ATP luminescence, uHTS; hit rate 0.29% among 330,000; MIN6 cells proliferation, ATPlite luminescence, 48 h; cells starved in 0.2% serum; 100% = growth in 10% serum; AID 2380, 2010; proliferation, % at 10 µM;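 active means compounds whose signal lies at least 3.5 SD above the mean of all wells on their plate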;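 further: 0% = DMSO-treated cells in low-serum medium and 100% = 10% serum control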
# TLR4 MyD88 comp: inhibitors of TLR4-MyD88 association in cells, primary screen, cell-based, HeLa CL3-4, BLA complementation, FRET ratio; Toll-like receptor 4 (Homo sapiens) + Myeloid differentiation primary response protein …; HeLa CL3-4 TLR4/MyD88 BLA complementation; inhibition, % at 8.4 µM; hit rate 0.18% among 200,000; in the data active means inhibition above about 25%;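 further: 0% = vehicle and 100% = reference inhibitor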
# Target sequence (O00206 whole entry, looked up): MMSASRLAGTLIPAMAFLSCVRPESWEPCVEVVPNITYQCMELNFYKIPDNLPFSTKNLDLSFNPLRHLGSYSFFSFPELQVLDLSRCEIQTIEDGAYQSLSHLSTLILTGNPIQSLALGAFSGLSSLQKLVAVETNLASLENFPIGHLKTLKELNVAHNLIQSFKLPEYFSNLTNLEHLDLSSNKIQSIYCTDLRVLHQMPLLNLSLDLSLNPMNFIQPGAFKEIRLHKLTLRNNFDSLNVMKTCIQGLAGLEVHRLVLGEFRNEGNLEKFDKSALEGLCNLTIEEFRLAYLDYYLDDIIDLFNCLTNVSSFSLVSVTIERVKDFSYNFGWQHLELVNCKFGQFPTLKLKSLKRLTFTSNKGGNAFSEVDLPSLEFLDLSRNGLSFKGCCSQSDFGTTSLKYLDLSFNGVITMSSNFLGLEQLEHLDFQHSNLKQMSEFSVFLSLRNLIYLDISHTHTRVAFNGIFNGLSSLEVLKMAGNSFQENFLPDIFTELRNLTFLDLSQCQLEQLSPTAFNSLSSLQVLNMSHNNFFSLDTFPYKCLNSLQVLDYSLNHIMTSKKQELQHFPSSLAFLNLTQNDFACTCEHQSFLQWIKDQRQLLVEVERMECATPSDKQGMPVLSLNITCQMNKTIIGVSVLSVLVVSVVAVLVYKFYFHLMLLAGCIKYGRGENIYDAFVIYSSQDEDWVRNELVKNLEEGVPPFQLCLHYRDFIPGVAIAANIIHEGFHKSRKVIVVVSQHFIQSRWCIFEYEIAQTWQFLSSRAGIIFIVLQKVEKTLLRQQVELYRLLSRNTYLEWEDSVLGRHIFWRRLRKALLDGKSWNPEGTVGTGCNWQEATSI
# Target sequence (Q99836 whole entry, looked up): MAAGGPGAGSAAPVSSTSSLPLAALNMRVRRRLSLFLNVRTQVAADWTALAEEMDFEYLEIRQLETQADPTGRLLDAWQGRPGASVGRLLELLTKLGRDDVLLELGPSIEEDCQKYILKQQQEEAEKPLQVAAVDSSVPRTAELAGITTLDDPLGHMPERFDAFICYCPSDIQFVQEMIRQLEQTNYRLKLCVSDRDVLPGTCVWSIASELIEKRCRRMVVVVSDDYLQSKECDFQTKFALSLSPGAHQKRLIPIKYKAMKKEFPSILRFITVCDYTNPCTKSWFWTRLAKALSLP
# MC4R barr agon: MC4R agonists recruiting beta-arrestin, primary screen, cell-based, luminescence, agonist arm of biased-ligand search | activation, % at 8.9 µM | AID 540308, 2011 | U2OS MC4R beta-arrestin complementation; percent of melanotan II response, DMSO zero | hit rate 0.98% among 360,000 | Melanocortin receptor 4 (Homo sapiens), P32245;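 active means activation above a per-plate cutoff, the mean activation of sample wells on that plate plus 3 SD, cut at about 8% in these data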
# TLR9-MyD88 block: inhibitors of TLR9-MyD88 association in cells, primary screen, cell-based, CHO, BLA complementation, fluorescence | Toll-like receptor 9 (Homo sapiens) + Myeloid differentiation primary response protein … | CCF4 FRET ratio | inhibition, % at 4.98 µM | hit rate 0.21% among 340,000;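 active means inhibition above the mean over all tested compounds plus 3 SD, cut at about 21% in these data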;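 further: 0% = DMSO only wells and 100% = clavulanate BLA inhibitor control wells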
# MC4R antag cAMP: MC4R antagonists of cAMP signaling, primary screen, cell-based, TR-FRET, antagonist arm of biased-ligand search | Melanocortin receptor 4 (Homo sapiens), P32245 | MC4R-expressing cells, MTII-stimulated cAMP, LANCE TR-FRET | inhibition, % at 6.5 µM | hit rate 0.48% among 360,000 | AID 540295, 2011;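 active means inhibition above its plate's cutoff, the mean of tested wells on that plate plus 3 SD, cut at about 29% in these data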;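 further: 0% = Melanotan II alone and 100% = Melanotan II plus saturating MCL0020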
#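 system = U2OS cells with stable human MC4R expression | also added = Melanotan II challenge after compound preincubation | dosing = one concentration, 6.5 µM nominal | incubation = compound 30 min, challenge 1 h, detection 1 h | measured by = TR-FRET with Eu-cAMP and labeled anti-cAMP, 671 nm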
# * hit, by the source's call; · = no result given.
SMILES,NOD2 RIPK2 PPI,beta cell repl,TLR4 MyD88 comp,MC4R barr agon,TLR9-MyD88 block,MC4R antag cAMP
C[C@H](NC(=O)c1ccco1)C(=O)N1CCCC1,-2,1,·,1,-1,0
NC(=O)CC(NC(=O)Cc1ccc(Cl)cc1)c1ccc(NCCN2CCOCC2)c([N+](=O)[O-])c1 (centres undefined),2,-5,·,-2,-9,10
COc1ccc(OCC(=O)NNC(=O)c2cccc(S(=O)(=O)N(C)C)c2)cc1,-11,0,3,1,2,3
COc1cccc(N2C(=O)c3ccncc3C2=O)c1,0,-2,-1,-1,1,10
Cc1cc(C)nc(NS(=O)(=O)c2ccc(NC(=O)c3snnc3C)cc2)n1,5,-3,·,-3,-3,4
COc1ccc(-c2noc(-c3ccc4c(c3)OCO4)n2)cc1,-3,-4,-17,-1,-1,1
S=c1[nH]nc(-c2cccs2)n1/N=C/c1cn(-c2ccccc2)nc1-c1ccccc1,-15,-4,·,9.4*,5,19
Cc1cccc(OCCC(=O)Nc2ccc(F)c(Cl)c2)c1,-19,-4,-1,8.9*,3,-1
Cc1ccc(-c2ccc(=O)n(CC(=O)N3CCN(c4cc(Cl)ccc4C)CC3)n2)cc1,-6,-6,3,8.5*,6,11
CC(C)CC(N)c1csc(NC(=O)NCCc2ccccc2)n1 (centres undefined),-6,·,·,-2,·,-3
CN1C[C@@H]2[C@@H]3C(=O)N(C)C(=O)[C@@H]3[C@](C)(C1=O)N2C(=O)c1ccccc1,-4,·,·,-1,0,6
CCCN(C(=O)c1cccc(S(=O)(=O)N2CCCc3ccccc32)c1)C1CCS(=O)(=O)C1 (centres undefined),-5,2,·,-4,8,6
O=C(NCc1ccco1)c1cc(S(=O)(=O)N2CCCc3ccccc32)ccc1Cl,8,4,1,-1,1,-3
CCOCCCn1c(SCC(=O)NCc2ccco2)nc2c(sc3ccccc32)c1=O,-1,5,-6,9.4*,-8,20
CCOC(=O)c1cc(C#N)c(NCc2ccccc2)nc1C,-4,-3,-11,8.8*,7,-7
O=C(CN(C(=O)C1CSC(=O)C1)c1cccc(F)c1)NCc1ccc2c(c1)OCO2 (centres undefined),-4,2,·,1,0,-2
Cc1cc(N)n(-c2cc(C)c3ccccc3n2)n1,-5,-6,-5,-1,5,8
CN(C)c1ccc(/C=C(\C#N)C(=O)NCc2ccco2)cc1,·,0,2,·,·,·
O=C(CSc1nnc(C2CC2)n1-c1ccccc1)N1CCNC1=O,3,0,·,0,8,5
Cc1cccc(N2CCN(C(=O)c3cn4ccccc4n3)CC2C)c1 (centres undefined),-4,-3,14,1,1,15
Cc1ccc(Sc2ncccc2C(N)=O)cc1,2,0,·,2,0,-8
CCOc1ccc(CNc2ccc(S(N)(=O)=O)cc2)cc1,0,2,-3,1,-4,-4
COc1ccc2nc3ccccc3nc2c1NC(=O)c1ccc(Cl)cc1,1,-3,-11,9.1*,-6,0
COc1ccc(OC)c(NC(=O)c2c(NC(=O)CNCc3ccco3)sc3c2CCC3)c1,-5,-1,2,9.2*,0,16
COc1ccc(CCn2c(C)cc(C(=O)CSc3nnnn3-c3ccccc3)c2C)cc1,-2,-1,-8,8.7*,-4,-19
SMILES,NOD2 RIPK2 PPI,beta cell repl,TLR4 MyD88 comp,MC4R barr agon,TLR9-MyD88 block,MC4R antag cAMP
COc1ccc(Cc2nc3ccccc3n2CC(=O)N/N=C/c2ccccc2)cc1OC,-1,-3,-6,0,0,4
CCOC(=O)c1c(NC(=O)Cn2cc([N+](=O)[O-])cn2)sc2c1CCC2,-6,-2,-15,9.3*,-5,10
CC(O)(CS(=O)(=O)Cc1ccc(Cl)cc1)C(=O)Nc1cccc(C(F)(F)F)c1 (centres undefined),-13,-3,6,11*,2,11
C/C(=N\NC(=O)c1c(-c2ccccc2Cl)noc1C)c1cccc(NC(=O)C(C)C)c1,-2,-2,-5,-2,-4,17
Cc1c(Cl)cccc1NC(=O)c1cc(-c2ccccc2O)n[nH]1,3,-6,8,9.3*,-13,-5
CC(C)(C)C1CCc2sc(C(=O)NNC(=O)CCl)cc2C1 (centres undefined),-4,·,-2,19*,-9,11
CC(=O)c1ccc(NC(=O)c2cccc(NC(=O)c3ccccc3)c2)cc1,-9,-3,·,8.4*,-7,1
N#Cc1ccccc1N1CCN(C(=O)c2ccc(NC(=O)c3ccc(Br)o3)cc2)CC1,1,-4,·,1,-3,7
CCOc1ccc(CN(C)C(=O)c2ccc(NC(=O)CC3SC(N4CCCC4)=NC3=O)cc2)cc1 (centres undefined),-2,-2,·,0,3,4
N#Cc1c(NC(=O)c2ccccc2)sc2c1CCCCC2,-6,-1,-10,8.3*,1,-1
Cc1ccc(-c2noc(CCC(=O)Nc3cc(C)ccn3)n2)cc1,1,0,-7,9.2*,-8,11
Cc1ccccc1C(=O)NNC1=NCCC1,9,-2,-10,0,0,1
O=C(COc1cccc(Cl)c1)N/N=C\c1cc2ccccc2nc1Cl,-8,1,-25,9.0*,-2,5
Cc1cccc(OCC(=O)Nc2nc3ccc([N+](=O)[O-])cc3s2)c1C,-4,-5,12,9.1*,2,17
Cc1ccc(-c2nnc(SCC(=O)Nc3ccc(S(=O)(=O)N4CCCCCC4)cc3)o2)cc1,-5,-2,-15,9.3*,-8,5
Cc1ccc(NC(=O)c2cc(N3C(=O)CCC3=O)ccc2N2CCOCC2)cc1,4,1,-4,-1,-3,25
O=C(COC(=O)/C=C/c1ccccc1[N+](=O)[O-])Nc1ccc(OCc2ccccc2)cc1,2,0,1,9.2*,6,-5
CC(=O)NC(Cc1c[nH]c2ccccc12)C(=O)NCCc1ccccn1 (centres undefined),5,3,·,-2,5,-6
Cc1[nH]nc2nc(SCC(=O)NCCC3=CCCCC3)n(-c3ccc(Br)cc3)c(=N)c12,2,-7,·,49*,7,18

# Assay outcomes (PubChem BioAssay)
